Assay results pooled from the literature.
Compare with care: the assays were run in different laboratories.
Target: Glycogen synthase kinase-3 beta (GSK3B, Homo sapiens, UniProt P49841)

O=[N+]([O-])c1ccc([As](=O)(O)O)cc1  inhibition (enzyme activity, inhibitor, ADP detection; 100 µM): 5.2%
Cn1cncc1[C@](O)(COc1ccc(C#N)cc1-c1ccc(OC(F)(F)F)cc1)c1ccc(C#N)cc1  remaining binding (cell-free assay, competition with immobilised ligand; 1 µM): 93%
Cn1cc(-c2cccc(N3CCc4c(sc5c4CC(C)(C)C5)C3=O)c2CO)cc(Nc2ccncn2)c1=O  inhibition (enzyme activity, inhibitor; 1 µM): -5%
O=c1[nH]c2ccccc2n1C1CCN(Cc2ccc(-c3[nH]c4cc5ncnc5cc4nc3-c3ccccc3)cc2)CC1  remaining activity (enzyme activity; 0.5 µM): 113%
C#Cc1n[nH]c2c(-c3cn([C@@H](C)c4ccccc4)c(=O)[nH]c3=O)cc(F)cc12  inhibition (enzyme activity, inhibitor; 0.1 µM): -3.5%
CC(C)(C)c1cc(C=C(C#N)C#N)cc(Br)c1O  remaining activity (enzyme activity, inhibitor; 0.5 µM): 107%
Cc1nn(C)cc1-c1nc2c(N3CCN(Cc4ccc(Cl)cc4)CC3)c(Cl)cnc2[nH]1  remaining binding (binding, competition with immobilised ligand; 1 µM): 68%
COc1ncccc1-c1cnn2ccc(N3CCN(C(=O)OC(C)C)CC3)nc12  remaining binding (binding, competition with immobilised ligand; 1 µM): 62%
COc1cc2c(cc1-c1cc3cc4ccoc4cc3oc1=O)OCO2  inhibition (enzyme activity, inhibitor, ADP detection; 100 µM): 26.4%
C#Cc1n[nH]c2c(-c3cn([C@@H](C)c4ccccn4)c(=O)[nH]c3=O)cc(F)cc12  inhibition (enzyme activity, inhibitor; 0.1 µM): -0.1%
Cn1cc(-c2cc(F)cc(N3CCn4c(cc5c4CCCC5)C3=O)c2CO)cc(Nc2ccc(N3CCN(C4COC4)CC3)cn2)c1=O  inhibition (enzyme activity, inhibitor; 0.1 µM): 5%
COc1c2c(cc3c1OCO3)CC[N+](C)=C2  inhibition (enzyme activity, inhibitor, ADP detection; 100 µM): 24.8%
Nc1ncc(-c2nc(N3CCOCC3)nc(N3CCOCC3)n2)c(C(F)F)n1  remaining binding (binding, competition with immobilised ligand; 10 µM): 74%
